Here are results for 25 molecules from ChEMBL document CHEMBL1800022, “Structure-activity relationships of a series of analogues of the RFamide-related peptide 26RFa” (J Med Chem, 2011).

Non-standard residues stand in square brackets, D forms with d. Residues, ends and D or L forms follow the SMILES beside them. *: point of attachment. Adamantane1carbonyl = O=C(C12CC3CC(CC(C3)C1)C2)*; Cha = N[C@@H](CC1CCCCC1)C(=O)O; Tle = CC(C)(C)[C@H](N)C(=O)O; X2 = CN(C)C(=NCC(=O)*)N(C)C; X3 = C1CCN(N(N2CCCCC2)*)CC1; Nva = CCC[C@H](N)C(=O)O; Abu = CC[C@H](N)C(=O)O; NHBn = c1ccc(CN*)cc1; Piv = CC(C)(C)C(=O)*; X1 = CCN(Cc1ccccc1)*; Bz = O=C(c1ccccc1)*

In this experiment the target is T1, Pyroglutamylated RF-amide peptide receptor (Homo sapiens, UniProt Q96P65).
T1 sequence (Q96P65 whole entry): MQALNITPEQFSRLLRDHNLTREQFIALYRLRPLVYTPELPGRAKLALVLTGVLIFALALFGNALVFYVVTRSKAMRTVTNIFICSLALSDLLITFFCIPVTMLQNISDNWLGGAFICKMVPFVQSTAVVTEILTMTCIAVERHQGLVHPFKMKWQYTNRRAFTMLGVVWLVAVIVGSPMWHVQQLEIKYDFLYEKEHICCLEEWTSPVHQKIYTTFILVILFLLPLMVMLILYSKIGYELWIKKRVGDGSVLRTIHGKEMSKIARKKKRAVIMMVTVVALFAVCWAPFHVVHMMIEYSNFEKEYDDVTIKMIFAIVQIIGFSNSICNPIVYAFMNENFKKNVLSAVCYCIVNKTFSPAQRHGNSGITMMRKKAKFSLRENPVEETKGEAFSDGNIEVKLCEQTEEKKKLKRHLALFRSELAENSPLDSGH
Briefly: Agonist activity at DYKDDDDK-flagged human GPR103 receptor expressed in CHO-K1 cells co-expressing G-protein alpha16 assessed as stimulation of calcium mobilization after 2 mins by fluorometric analysis. It is filed as functional, cell-based. Summed up: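 CHO-K1 cells stably expressing Gα16 and C-terminally flag-tagged human GPR103 (Geneticin-selected), plated at 40 000 cells/well 24 h before assay. Loaded with 2 μM Fluo-4AM for 1 h, washed, then 30 min in HBSS with 2.5 mM probenecid and 5 mM HEPES. Peptides added at 10^-12 to 10^-5 M final and fluorescence read for 2 min. Triplicates; EC50 from sigmoidal variable-slope fit, at least three experiments.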

A word on the EC50: it is the concentration at which the effect is half-maximal. For the molecule `N=C(N)NCCC[C@H](NC(=O)[C@H](Cc1ccccc1)NC(=O)[C@H](CO)NC(=O)[C@H](Cc1ccccc1)NC(=O)CNC(=O)CNC(=O)c1ccccc1)C(=O)N[C@@H](Cc1ccccc1)C(N)=O` (Bz-GGFSFRF-NH2), the EC50 is 722 nM.

As to `CC(C)C[C@H](NC(=O)[C@H](CCC(=O)O)NC(=O)[C@H](CCC(=O)O)NC(=O)[C@H](C)NC(=O)[C@H](CC(C)C)NC(=O)[C@@H](N)CC(N)=O)C(=O)N[C@@H](CC(N)=O)C(=O)NCC(=O)N[C@@H](Cc1ccc(O)cc1)C(=O)N[C@@H](CO)C(=O)N[C@@H](CCCNC(=N)N)C(=O)N[C@@H](CCCCN)C(=O)N[C@@H](CCCCN)C(=O)NCC(=O)NCC(=O)N[C@@H](Cc1ccccc1)C(=O)N[C@@H](CO)C(=O)N[C@@H](Cc1ccccc1)C(=O)N[C@@H](CCCNC(=N)N)C(=O)N[C@@H](Cc1ccccc1)C(N)=O` (H-NLAEELNGYSRKKGGFSFRF-NH2), the EC50 is 30.2 nM.

Take `N=C(N)NCCC[C@H](NC(=O)[C@H](Cc1ccccc1)NC(=O)[C@H](CO)NC(=O)[C@H](Cc1ccccc1)NC(=O)CNC(=O)CN)C(=O)N[C@@H](Cc1ccccc1)C(N)=O`: the half-maximal effective concentration (EC50) is 739 nM.

For the molecule `CCC[C@H](NC(=O)[C@H](Cc1ccccc1)NC(=O)CNC(=O)CN)C(=O)N[C@@H](Cc1ccccc1)C(=O)N[C@@H](CCCNC(=N)N)C(=O)N[C@@H](Cc1ccccc1)C(N)=O` (H-GGF[Nva]FRF-NH2), the EC50 is 233 nM.

Turning to `N=C(N)NCCC[C@H](NC(=O)[C@H](Cc1ccccc1)NC(=O)[C@H](CO)NC(=O)[C@H](Cc1ccccc1)NC(=O)CNC(=O)CNC(=O)C12CC3CC(CC(C3)C1)C2)C(=O)N[C@@H](Cc1ccccc1)C(N)=O` (Adamantane1carbonyl-GGFSFRF-NH2), the concentration giving a half-maximal response (EC50) amounted to 588 nM.

As for `NCCCC[C@H](N)C(=O)NCC(=O)NCC(=O)N[C@@H](Cc1ccccc1)C(=O)N[C@@H](CO)C(=O)N[C@@H](Cc1ccccc1)C(=O)N[C@@H](CCCN=C(N)N)C(=O)N[C@@H](Cc1ccccc1)C(N)=O` (H-KGGFSFRF-NH2), the EC50 is 1710 nM.

For the molecule `NCC(=O)NCC(=O)N[C@@H](Cc1ccccc1)C(=O)N[C@@H](CO)C(=O)N[C@@H](Cc1ccccc1)C(=O)N[C@@H](CCCN=C(N)N)C(=O)N[C@@H](Cc1ccccc1)C(=O)N(N1CCCCC1)N1CCCCC1` (H-GGFSFRF-X3), the concentration for a half-maximal effect (EC50) was 1200 nM.

On to `N=C(N)NCCC[C@H](NC(=O)[C@H](Cc1ccccc1)NC(=O)[C@H](CC1CCCCC1)NC(=O)[C@H](Cc1ccccc1)NC(=O)CNC(=O)CN)C(=O)N[C@@H](Cc1ccccc1)C(N)=O` (H-GGF[Cha]FRF-NH2), for which the concentration for a half-maximal effect (EC50) came to 1100 nM.

For the molecule `CC(C)C[C@H](NC(=O)[C@H](Cc1ccccc1)NC(=O)CNC(=O)CN)C(=O)N[C@@H](Cc1ccccc1)C(=O)N[C@@H](CCCN=C(N)N)C(=O)N[C@@H](Cc1ccccc1)C(N)=O` (H-GGFLFRF-NH2), the concentration for a half-maximal effect (EC50) is 1470 nM.

On to `NCCCC[C@H](NC(=O)[C@H](CCCCN)NC(=O)[C@H](CCCN=C(N)N)NC(=O)[C@H](CO)NC(=O)[C@@H](N)Cc1ccc(O)cc1)C(=O)NCC(=O)NCC(=O)N[C@@H](Cc1ccccc1)C(=O)N[C@@H](CO)C(=O)N[C@@H](Cc1ccccc1)C(=O)N[C@@H](CCCN=C(N)N)C(=O)N[C@@H](Cc1ccccc1)C(N)=O` (H-YSRKKGGFSFRF-NH2), for which the EC50 came to 138 nM.

With `C[C@H](NC(=O)CN)C(=O)N[C@@H](Cc1ccccc1)C(=O)N[C@@H](CO)C(=O)N[C@@H](Cc1ccccc1)C(=O)N[C@@H](CCCN=C(N)N)C(=O)N[C@@H](Cc1ccccc1)C(N)=O` (H-GAFSFRF-NH2), the half-maximal effective concentration (EC50) turned out to be 2980 nM.

Consider `CCN(Cc1ccccc1)C(=O)[C@H](Cc1ccccc1)NC(=O)[C@H](CCCN=C(N)N)NC(=O)[C@H](Cc1ccccc1)NC(=O)[C@H](CO)NC(=O)[C@H](Cc1ccccc1)NC(=O)CNC(=O)CN` (H-GGFSFRF-X1), for which the half-maximal effective concentration (EC50) stood at 1090 nM.

Regarding `CC(C)(C)[C@H](NC(=O)[C@H](Cc1ccccc1)NC(=O)CNC(=O)CN)C(=O)N[C@@H](Cc1ccccc1)C(=O)N[C@@H](CCCN=C(N)N)C(=O)N[C@@H](Cc1ccccc1)C(N)=O` (H-GGF[Tle]FRF-NH2), the EC50 turned out to be 1820 nM.

Turning to `CC(=O)NCC(=O)NCC(=O)N[C@@H](Cc1ccccc1)C(=O)N[C@@H](CO)C(=O)N[C@@H](Cc1ccccc1)C(=O)N[C@@H](CCCNC(=N)N)C(=O)N[C@@H](Cc1ccccc1)C(N)=O` (Ac-GGFSFRF-NH2), the EC50 stood at 1440 nM.

For `N=C(N)NCCC[C@H](NC(=O)[C@H](Cc1ccccc1)NC(=O)[C@H](CO)NC(=O)[C@H](Cc1ccccc1)NC(=O)CNC(=O)CNC(=O)[C@H](CCCCN)NC(=O)[C@H](CCCCN)NC(=O)[C@@H](N)CCCNC(=N)N)C(=O)N[C@@H](Cc1ccccc1)C(N)=O` (H-RKKGGFSFRF-NH2), the concentration giving a half-maximal response (EC50) came out at 282 nM.

Regarding `CC(C)[C@H](NC(=O)[C@H](Cc1ccccc1)NC(=O)CNC(=O)CN)C(=O)N[C@@H](Cc1ccccc1)C(=O)N[C@@H](CCCN=C(N)N)C(=O)N[C@@H](Cc1ccccc1)C(N)=O` (H-GGFVFRF-NH2), the 50% effective concentration (EC50) came to 1630 nM.

With `CC(C)C[C@H](NC(=O)[C@@H]1CCCN1)C(=O)NCC(=O)N[C@@H](CC(N)=O)C(=O)N[C@@H](CC(C)C)C(=O)N[C@@H](C)C(=O)N[C@@H](CCC(=O)O)C(=O)N[C@@H](CCC(=O)O)C(=O)N[C@@H](CC(C)C)C(=O)N[C@@H](CC(N)=O)C(=O)NCC(=O)N[C@@H](Cc1ccc(O)cc1)C(=O)N[C@@H](CO)C(=O)N[C@@H](CCCN=C(N)N)C(=O)N[C@@H](CCCCN)C(=O)N[C@@H](CCCCN)C(=O)NCC(=O)NCC(=O)N[C@@H](Cc1ccccc1)C(=O)N[C@@H](CO)C(=O)N[C@@H](Cc1ccccc1)C(=O)N[C@@H](CCCN=C(N)N)C(=O)N[C@@H](Cc1ccccc1)C(N)=O` (H-PLGNLAEELNGYSRKKGGFSFRF-NH2), the concentration for a half-maximal effect (EC50) came out at 43.2 nM.

As to `CN(C)C(=NCC(=O)N[C@@H](Cc1ccccc1)C(=O)N[C@@H](CO)C(=O)N[C@@H](Cc1ccccc1)C(=O)N[C@@H](CCCNC(=N)N)C(=O)N[C@@H](Cc1ccccc1)C(N)=O)N(C)C` (X2-FSFRF-NH2), the EC50 is 455 nM.

`NCCCC[C@H](NC(=O)[C@H](CCCCN)NC(=O)[C@H](CCCN=C(N)N)NC(=O)[C@H](CO)NC(=O)[C@H](Cc1ccc(O)cc1)NC(=O)CNC(=O)[C@@H](N)CC(N)=O)C(=O)NCC(=O)NCC(=O)N[C@@H](Cc1ccccc1)C(=O)N[C@@H](CO)C(=O)N[C@@H](Cc1ccccc1)C(=O)N[C@@H](CCCN=C(N)N)C(=O)N[C@@H](Cc1ccccc1)C(N)=O` (H-NGYSRKKGGFSFRF-NH2): the concentration for a half-maximal effect (EC50) stood at 95.3 nM.

In the case of `CC(C)C[C@H](NC(=O)[C@H](CCC(=O)O)NC(=O)[C@@H](N)CCC(=O)O)C(=O)N[C@@H](CC(N)=O)C(=O)NCC(=O)N[C@@H](Cc1ccc(O)cc1)C(=O)N[C@@H](CO)C(=O)N[C@@H](CCCNC(=N)N)C(=O)N[C@@H](CCCCN)C(=O)N[C@@H](CCCCN)C(=O)NCC(=O)NCC(=O)N[C@@H](Cc1ccccc1)C(=O)N[C@@H](CO)C(=O)N[C@@H](Cc1ccccc1)C(=O)N[C@@H](CCCNC(=N)N)C(=O)N[C@@H](Cc1ccccc1)C(N)=O` (H-EELNGYSRKKGGFSFRF-NH2), the concentration giving a half-maximal response (EC50) worked out at 37.5 nM.

Turning to `NCCCC[C@H](NC(=O)[C@H](CCCCN)NC(=O)[C@H](CCCN=C(N)N)NC(=O)[C@@H](N)CO)C(=O)NCC(=O)NCC(=O)N[C@@H](Cc1ccccc1)C(=O)N[C@@H](CO)C(=O)N[C@@H](Cc1ccccc1)C(=O)N[C@@H](CCCN=C(N)N)C(=O)N[C@@H](Cc1ccccc1)C(N)=O` (H-SRKKGGFSFRF-NH2), the half-maximal effective concentration (EC50) worked out at 237 nM.

Turning to `CC(C)(C)C(=O)NCC(=O)NCC(=O)N[C@@H](Cc1ccccc1)C(=O)N[C@@H](CO)C(=O)N[C@@H](Cc1ccccc1)C(=O)N[C@@H](CCCN=C(N)N)C(=O)N[C@@H](Cc1ccccc1)C(N)=O` (Piv-GGFSFRF-NH2), the EC50 turned out to be 2540 nM.

On to `CC[C@H](NC(=O)[C@H](Cc1ccccc1)NC(=O)CNC(=O)CN)C(=O)N[C@@H](Cc1ccccc1)C(=O)N[C@@H](CCCNC(=N)N)C(=O)N[C@@H](Cc1ccccc1)C(N)=O` (H-GGF[Abu]FRF-NH2), for which the 50% effective concentration (EC50) is 355 nM.

Regarding `CC(C)C[C@H](NC(=O)[C@H](CC(N)=O)NC(=O)CNC(=O)[C@H](CC(C)C)NC(=O)[C@@H]1CCCN1C(=O)CNC(=O)[C@H](CO)NC(=O)[C@@H](N)[C@@H](C)O)C(=O)N[C@@H](C)C(=O)N[C@@H](CCC(=O)O)C(=O)N[C@@H](CCC(=O)O)C(=O)N[C@@H](CC(C)C)C(=O)N[C@@H](CC(N)=O)C(=O)NCC(=O)N[C@@H](Cc1ccc(O)cc1)C(=O)N[C@@H](CO)C(=O)N[C@@H](CCCNC(=N)N)C(=O)N[C@@H](CCCCN)C(=O)N[C@@H](CCCCN)C(=O)NCC(=O)NCC(=O)N[C@@H](Cc1ccccc1)C(=O)N[C@@H](CO)C(=O)N[C@@H](Cc1ccccc1)C(=O)N[C@@H](CCCNC(=N)N)C(=O)N[C@@H](Cc1ccccc1)C(N)=O` (H-TSGPLGNLAEELNGYSRKKGGFSFRF-NH2), the EC50 amounted to 10.4 nM.

With `CC(C)C[C@H](NC(=O)[C@H](CC(N)=O)NC(=O)CNC(=O)[C@H](CC(C)C)NC(=O)[C@@H]1CCCN1C(=O)CNC(=O)[C@H](CO)NC(=O)[C@@H](N)[C@@H](C)O)C(=O)N[C@@H](C)C(=O)N[C@@H](CCC(=O)O)C(=O)N[C@@H](CCC(=O)O)C(=O)N[C@@H](CC(C)C)C(=O)N[C@@H](CC(N)=O)C(=O)NCC(=O)N[C@@H](Cc1ccc(O)cc1)C(=O)N[C@@H](CO)C(=O)N[C@@H](CCCNC(=N)N)C(=O)N[C@@H](CCCCN)C(=O)N[C@@H](CCCCN)C(=O)NCC(=O)NCC(=O)N[C@@H](Cc1ccccc1)C(=O)N[C@@H](CO)C(=O)N[C@@H](Cc1ccccc1)C(=O)N[C@@H](CCCNC(=N)N)C(=O)NCc1ccccc1` (H-TSGPLGNLAEELNGYSRKKGGFSFR-NHBn), the 50% effective concentration (EC50) turned out to be 67 nM.
